Source: ChEMBL document CHEMBL4382197, “Discovery of QCA570 as an Exceptionally Potent and Efficacious Proteolysis Targeting Chimera (PROTAC) Degrader of the Bromodomain and Extra-Terminal (BET) Proteins Capable of Inducing Complete and Durable Tumor Regression” (J Med Chem, 2018)
The source made the active and inactive calls. No cut-off for these calls is given here.

Legend:
[1] = test system: MOLM-13; test: Induction of apoptosis in human MOLM13 cells after 24 hrs by Annexin V/propidium iodine-double staining-based flow cytometry; type: functional, cell-based
How it was run: (§1)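 Leukemia cells were treated for 24 h or 48 h at the indicated concentrations. They were then collected, washed in cold PBS and stained with Annexin V and propidium iodide. Apoptotic fraction was measured by flow cytometry.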

[2] = Drug uptake in heart of SCID mouse xenografted with human RS4:11 cells at 5 mg/kg, iv measured at 6 hrs by LC-MS/MS analysis; type: ADME, organism-based; conditions: in vivo, BLD = below limit of detection
How it was run: (§2)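 Female SCID mice with RS4;11 tumors received a single 5 mg/kg intravenous dose in 20% PCP/80% PBS. Plasma (heparin) and tissues were taken at 1, 3 and 6 h, one mouse per time point in duplicate. Plasma was precipitated with acetonitrile containing internal standard. Tissues were homogenized 5:1 in 20% acetonitrile. Quantified by LC-MS/MS against spiked plasma standards (2–2000 ng/mL); values in ng/ml or ng/g.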

[3] = target: T1, Protein cereblon/Bromodomain-containing protein 3/Cullin-4A (Homo sapiens) (UniProt Q15059+Q96SW2+Q13619); test: Protac activity at cereblon/cullin 4A/BRD3 in human MV4-11 cells assessed as BRD3 degradation at 10 pM after 3 hrs by Western blot analysis; type: cell-based
[4] = test system: RS4-11; test: Induction of apoptosis in human RS4:11 cells after 24 to 48 hrs by Annexin V/propidium iodine-double staining-based flow cytometry; type: functional, cell-based; how it was run: as §1
[5] = Drug uptake in liver of SCID mouse xenografted with human RS4:11 cells at 5 mg/kg, iv measured at 6 hrs by LC-MS/MS analysis; type: ADME, organism-based; conditions: in vivo, BLD = below limit of detection; how it was run: as §2
[6] = target: T2, Protein cereblon/Bromodomain-containing protein 2/Cullin-4A (Homo sapiens) (UniProt P25440+Q96SW2+Q13619); test: Protac activity at cereblon/cullin 4A/BRD2 in human RS4:11 cells assessed as BRD2 degradation at 0.5 nM after 3 hrs in presence of lenalidomide by Western blot analysis; type: cell-based
How it was run: (§3)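 RS4;11 cells were pre-treated for 2 h with DMSO, lenalidomide (10 μM), MLN4924 (1 μM) or MG-132 (20 μM). The degrader was then added at 0.5 nM for 3 h. Lysates were immunoblotted for BRD2, BRD3 and BRD4, with GAPDH as loading control.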

[7] = Toxicity in SCID mouse xenografted with human RS4:11 cells assessed weight loss at 1 to 5 mg/kg, iv administered 3 times per week for 3 weeks; type: organism-based; conditions: in vivo, 504 h
How it was run: (§4)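 SCID mice received a subcutaneous dorsal implant of 5×10^6 RS4;11 cells in 50% Matrigel, one tumor per mouse. Mice were randomized at ~100 mm3 into treatment or vehicle groups. Doses were 1, 2.5 or 5 mg/kg three times weekly for 3 weeks, with body weight and signs of toxicity monitored.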

[8] = target: T2, Protein cereblon/Bromodomain-containing protein 2/Cullin-4A (Homo sapiens); test: Protac activity at cereblon/cullin 4A/BRD2 in human RS4:11 cells assessed as BRD2 degradation at 0.5 nM after 3 hrs in presence of proteasome inhibitor MG132 by Western blot analysis; type: cell-based; how it was run: as §3
[9] = target: T1, Protein cereblon/Bromodomain-containing protein 3/Cullin-4A (Homo sapiens); test: Protac activity at cereblon/cullin 4A/BRD3 in human RS4:11 cells assessed as BRD3 degradation at 0.5 nM after 3 hrs in presence of proteasome inhibitor MG132 by Western blot analysis; type: cell-based; how it was run: as §3
[10] = test system: RS4-11; test: Antitumor activity against human RS4:11 cells xenografted in SCID mouse assessed tumor regression at 1 to 5 mg/kg, iv administered 3 times per week for 3 weeks; type: functional, organism-based
How it was run: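 RS4;11 xenografts: 5×10^6 cells in 50% Matrigel injected subcutaneously on the dorsal side of SCID mice, one tumor per mouse. Randomized to treatment or vehicle at ~100 mm3. Intravenous dosing on several schedules, including 3 times per week for 3 weeks and weekly. Volume = L × W2/2; body weight tracked.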

[11] = test system: Mus musculus; test: In vivo Protac activity at cereblon/cullin/BET in tumor of human RS4:11 cells xenografted in SCID mouse assessed as reduction in cMyc protein expression at 1 to 5 mg/kg, iv administered as single dose and measured at 1 to 24 hrs post dose by Western blot analysis; type: functional, organism-based
How it was run: (§5)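 SCID mice bearing subcutaneous RS4;11 tumors were given a single intravenous dose of 1 or 5 mg/kg. Tumors were harvested at 1, 6 and 24 h, two mice per time point. Tissue was ground in liquid nitrogen and lysed in CST buffer with protease inhibitors. 20 µg lysate per lane was probed for BRD2, BRD3, BRD4, c-Myc and cleaved PARP, with GAPDH as loading control.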

[12] = target: T1, Protein cereblon/Bromodomain-containing protein 3/Cullin-4A (Homo sapiens); test: Protac activity at cereblon/cullin 4A/BRD3 in human RS4:11 cells assessed as BRD3 degradation at 0.5 nM after 3 hrs in presence of lenalidomide by Western blot analysis; type: cell-based; how it was run: as §3
[13] = target: Protein cereblon/Bromodomain-containing protein 4/Cullin-4A (Homo sapiens) (UniProt O60885+Q96SW2+Q13619); test: Protac activity at cereblon/cullin 4A/BRD4 in human MV4-11 cells assessed as BRD4 degradation at 10 pM after 3 hrs by Western blot analysis; type: cell-based
[14] = test system: Mus musculus; test: In vivo Protac activity at cereblon/cullin/BRD3 in tumor of human RS4:11 cells xenografted in SCID mouse assessed as reduction in BRD3 protein expression at 1 to 5 mg/kg, iv administered as single dose and measured at 1 to 6 hrs post dose by Western blot analysis; type: functional, organism-based; how it was run: as §5
[15] = test system: MOLM-13; test: Induction of apoptosis in human MOLM13 cells at 1 nM after 24 hrs by Annexin V/propidium iodine-double staining-based flow cytometry relative to control; type: functional; how it was run: as §1
[16] = Toxicity in SCID mouse xenografted with human RS4:11 cells at 1 to 5 mg/kg, iv administered 3 times per week for 3 weeks; type: organism-based; conditions: in vivo, 504 h; how it was run: as §4
[17] = test system: MV4-11; test: Antitumor activity against human MV4-11 cells xenografted in SCID mouse assessed tumor regression at 5 mg/kg, iv administered 3 times per week for 2 weeks; type: functional, organism-based
How it was run: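 MV4;11 xenografts: 5×10^6 cells in 50% Matrigel injected subcutaneously on the dorsal side of SCID mice, one tumor per mouse. Mice randomized at ~100 mm3. Dosed intravenously three times a week for two weeks. Tumor volume = L × W2/2; body weight monitored.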

[18] = test system: Mus musculus; test: In vivo Protac activity at cereblon/cullin/BRD4 in tumor of human RS4:11 cells xenografted in SCID mouse assessed as reduction in BRD4 protein expression at 1 to 5 mg/kg, iv administered as single dose and measured at 1 to 6 hrs post dose by Western blot analysis; type: functional, organism-based; how it was run: as §5
[19] = target: T2, Protein cereblon/Bromodomain-containing protein 2/Cullin-4A (Homo sapiens); test: Protac activity at cereblon/cullin 4A/BRD2 in human RS4:11 cells assessed as BRD2 degradation at 30 to 100 pM after 3 hrs by Western blot analysis; type: cell-based
[20] = target: Protein cereblon/Eukaryotic peptide chain release factor GTP-binding subunit ERF3A/Cullin-4A (Homo sapiens) (UniProt Q96SW2+Q13619+P15170); test: Induction of Cereblon/Cullin 4A-mediated-GSPT1 degradation in human RS4:11 cells at 0.01 to 10 nM after 3 hrs by Western blot analysis; type: cell-based
[21] = Drug uptake in kidney of SCID mouse xenografted with human RS4:11 cells at 5 mg/kg, iv measured at 6 hrs by LC-MS/MS analysis; type: ADME, organism-based; conditions: in vivo, BLD = below limit of detection; how it was run: as §2
[22] = test system: MOLM-13; test: Growth inhibition of human MOLM13 cells after 96 hrs by CCK8 assay; type: functional, cell-based; conditions: MOLM-13, 96 h

T1 sequence (Q13619 whole entry, looked up): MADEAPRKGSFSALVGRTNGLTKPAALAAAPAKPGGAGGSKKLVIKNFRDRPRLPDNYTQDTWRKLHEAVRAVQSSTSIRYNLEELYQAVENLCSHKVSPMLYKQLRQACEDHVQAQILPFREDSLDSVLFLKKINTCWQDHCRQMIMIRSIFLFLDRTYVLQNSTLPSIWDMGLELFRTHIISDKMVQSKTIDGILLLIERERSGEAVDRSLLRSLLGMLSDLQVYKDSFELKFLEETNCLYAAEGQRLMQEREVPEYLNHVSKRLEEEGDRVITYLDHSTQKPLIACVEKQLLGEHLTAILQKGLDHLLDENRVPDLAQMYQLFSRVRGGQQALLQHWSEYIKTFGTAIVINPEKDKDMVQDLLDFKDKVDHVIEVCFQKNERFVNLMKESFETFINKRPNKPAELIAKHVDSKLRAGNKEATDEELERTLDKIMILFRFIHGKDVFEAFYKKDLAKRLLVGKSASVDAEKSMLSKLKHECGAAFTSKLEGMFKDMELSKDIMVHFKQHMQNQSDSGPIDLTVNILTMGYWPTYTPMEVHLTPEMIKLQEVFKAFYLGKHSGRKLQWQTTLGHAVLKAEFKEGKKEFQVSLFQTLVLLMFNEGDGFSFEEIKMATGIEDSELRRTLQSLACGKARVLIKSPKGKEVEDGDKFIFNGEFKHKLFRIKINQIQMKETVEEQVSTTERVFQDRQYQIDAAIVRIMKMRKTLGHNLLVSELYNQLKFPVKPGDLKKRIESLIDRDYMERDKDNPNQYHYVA
T1 sequence (Q15059 whole entry, looked up): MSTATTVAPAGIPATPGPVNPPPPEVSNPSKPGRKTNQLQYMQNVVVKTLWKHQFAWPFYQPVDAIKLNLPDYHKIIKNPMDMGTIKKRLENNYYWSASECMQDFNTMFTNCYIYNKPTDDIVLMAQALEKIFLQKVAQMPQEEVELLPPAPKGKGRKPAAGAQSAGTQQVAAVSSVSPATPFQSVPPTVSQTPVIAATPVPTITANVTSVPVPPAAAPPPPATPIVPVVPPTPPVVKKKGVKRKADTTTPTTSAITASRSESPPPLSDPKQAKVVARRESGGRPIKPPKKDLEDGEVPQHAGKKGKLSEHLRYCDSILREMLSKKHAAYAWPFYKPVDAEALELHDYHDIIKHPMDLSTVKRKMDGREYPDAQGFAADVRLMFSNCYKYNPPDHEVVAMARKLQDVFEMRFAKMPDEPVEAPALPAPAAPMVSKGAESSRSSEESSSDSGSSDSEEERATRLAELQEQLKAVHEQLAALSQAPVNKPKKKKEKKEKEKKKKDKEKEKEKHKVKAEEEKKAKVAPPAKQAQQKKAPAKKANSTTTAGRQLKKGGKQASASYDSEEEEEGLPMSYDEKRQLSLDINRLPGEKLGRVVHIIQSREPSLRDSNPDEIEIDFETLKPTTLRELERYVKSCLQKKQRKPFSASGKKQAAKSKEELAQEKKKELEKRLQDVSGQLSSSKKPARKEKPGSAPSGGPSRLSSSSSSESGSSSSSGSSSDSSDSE
T1 sequence (Q96SW2 whole entry, looked up): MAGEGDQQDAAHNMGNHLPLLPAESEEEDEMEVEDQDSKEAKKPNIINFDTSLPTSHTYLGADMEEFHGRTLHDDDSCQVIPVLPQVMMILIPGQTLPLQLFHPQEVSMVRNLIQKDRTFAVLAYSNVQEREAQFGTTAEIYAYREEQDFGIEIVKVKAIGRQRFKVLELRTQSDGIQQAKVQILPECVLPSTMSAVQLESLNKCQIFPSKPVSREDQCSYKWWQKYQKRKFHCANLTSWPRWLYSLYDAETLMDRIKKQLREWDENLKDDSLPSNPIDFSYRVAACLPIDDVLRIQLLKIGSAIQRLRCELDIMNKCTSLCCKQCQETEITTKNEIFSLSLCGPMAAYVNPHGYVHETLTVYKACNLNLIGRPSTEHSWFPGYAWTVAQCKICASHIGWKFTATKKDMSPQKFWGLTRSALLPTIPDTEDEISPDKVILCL
T2 sequence (P25440 whole entry, looked up): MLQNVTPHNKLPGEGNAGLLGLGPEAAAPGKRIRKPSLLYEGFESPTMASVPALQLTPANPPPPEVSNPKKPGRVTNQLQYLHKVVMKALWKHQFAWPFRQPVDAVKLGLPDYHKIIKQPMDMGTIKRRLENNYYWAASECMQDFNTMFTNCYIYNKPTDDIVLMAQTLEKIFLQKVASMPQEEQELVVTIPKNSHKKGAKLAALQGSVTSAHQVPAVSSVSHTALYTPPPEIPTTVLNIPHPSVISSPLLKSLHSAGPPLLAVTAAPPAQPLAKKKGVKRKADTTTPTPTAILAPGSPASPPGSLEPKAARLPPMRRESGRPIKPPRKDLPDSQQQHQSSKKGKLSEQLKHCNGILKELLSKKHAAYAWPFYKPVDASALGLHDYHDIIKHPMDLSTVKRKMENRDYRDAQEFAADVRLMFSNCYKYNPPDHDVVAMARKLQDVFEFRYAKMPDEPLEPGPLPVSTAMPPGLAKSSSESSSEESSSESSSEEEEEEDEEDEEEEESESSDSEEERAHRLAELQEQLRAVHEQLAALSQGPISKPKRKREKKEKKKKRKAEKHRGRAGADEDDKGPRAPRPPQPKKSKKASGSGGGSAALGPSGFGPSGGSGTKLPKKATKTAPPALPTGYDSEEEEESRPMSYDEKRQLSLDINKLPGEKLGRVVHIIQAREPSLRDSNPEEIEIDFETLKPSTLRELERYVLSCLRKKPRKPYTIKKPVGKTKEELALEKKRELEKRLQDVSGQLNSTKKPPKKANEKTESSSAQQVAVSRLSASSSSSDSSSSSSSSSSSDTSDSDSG
T2 sequence (Q13619 whole entry, looked up): as the sequence (Q13619 whole entry, looked up) above
T2 sequence (Q96SW2 whole entry, looked up): as the sequence (Q96SW2 whole entry, looked up) above
Protein cereblon/Eukaryotic peptide chain release factor GTP-binding subunit ERF3A/Cullin-4A (Homo sapiens), sequence (P15170 whole entry, looked up): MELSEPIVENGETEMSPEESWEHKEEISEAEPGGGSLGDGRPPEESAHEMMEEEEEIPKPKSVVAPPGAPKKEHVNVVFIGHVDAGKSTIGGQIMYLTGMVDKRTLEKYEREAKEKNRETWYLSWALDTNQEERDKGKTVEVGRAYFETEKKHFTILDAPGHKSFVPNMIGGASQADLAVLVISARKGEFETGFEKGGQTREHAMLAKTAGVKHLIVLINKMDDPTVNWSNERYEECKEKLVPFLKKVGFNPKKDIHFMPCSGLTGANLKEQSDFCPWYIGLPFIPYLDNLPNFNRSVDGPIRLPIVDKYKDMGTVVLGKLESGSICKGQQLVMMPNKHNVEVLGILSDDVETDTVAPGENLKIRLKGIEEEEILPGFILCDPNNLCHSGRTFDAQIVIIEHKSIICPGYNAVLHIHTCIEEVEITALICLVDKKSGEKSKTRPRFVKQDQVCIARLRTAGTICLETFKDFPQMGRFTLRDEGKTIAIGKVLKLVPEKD
Protein cereblon/Eukaryotic peptide chain release factor GTP-binding subunit ERF3A/Cullin-4A (Homo sapiens), sequence (Q13619 whole entry, looked up): as the sequence (Q13619 whole entry, looked up) above
Protein cereblon/Eukaryotic peptide chain release factor GTP-binding subunit ERF3A/Cullin-4A (Homo sapiens), sequence (Q96SW2 whole entry, looked up): as the sequence (Q96SW2 whole entry, looked up) above

Cc1nnc2n1Cc1sc(C#Cc3cnn(CCCC#Cc4cccc5c4CN(C4CCC(=O)NC4=O)C5=O)c3)c(Cc3ccccc3)c1OC2 (configuration not stated)
Activity [1]: Dose-dependent effect
Drug uptake [2]: Bld
Activity [3]: Active
Activity [4]: Dose-dependent effect
Drug uptake [5]: Bld
Activity [6]: inactive
Activity [7]: Non-Toxic
Activity [8]: inactive
Activity [9]: inactive
Activity [10]: Active
Activity [11]: Active
Activity [12]: inactive
Activity [13]: Active
Activity [14]: Active
Activity [15]: >60%
Activity [16]: Non-Toxic
Activity [17]: Active
Activity [18]: Active
Activity [19]: Active
Activity [20]: inactive
Drug uptake [21]: Bld
IC50 [22]: 0.062 nM
